According to PubChem BioAssay AID552 (SRMLSC, 2006):
Hit rate of the full screen: of about 20,000 compounds, about 10 (0.05%) were called active. Rule as the data show it: active = inhibition above about 40%; inactive = the rest. This excerpt belongs to a sample that is enriched for actives.

experiment: antibacterial activity on E. coli BW25113 – strain BW25113 wild type, absorbance readout, primary screen (AID 552);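 also: bacteria exposed to compound for 20 hours at 37 °C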; conditions: E. coli BW25113 growth inhibition, OD600; at 10 µM; active compounds read high
How it was run: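 System: bacterial strain in a whole-cell growth screen; medium: LB broth with 50 µg/mL kanamycin; detection: absorbance at 615 nm; schedule: 20 h exposure, 37 °C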

inhibition, inactive:
COc1ccc(NC(=O)CCNC(=O)Cn2ccc3ccccc3c2=O)c(OC)c1 -0.805%, CCCC(=O)Nc1ccc(C(=O)NCCCn2ccnc2)cc1 -11.9%, CC(C)(C)C(=O)CCN1C(=O)C2(OCCO2)c2ccccc21 11.1%, COc1ccccc1-c1nc(C(F)(F)F)c(OC)o1 -5.84%, CS(=O)(=O)N(Cc1nc2sc3c(c2c(=O)[nH]1)CCCC3)C1CCCCC1 9.07%, Cc1ccc(-c2noc(-c3ccccc3C(=O)NCC3CCCO3)n2)cc1 (stereo not drawn) 8.67%, COc1cc(-c2nc(S(=O)(=O)c3ccc(Cl)cc3)c(N(C)C)o2)cc(OC)c1OC -0.36%, O=C(CCN1C(=O)c2ccccc2C1=O)NCCN1CCOCC1 0.59%, NC(=O)CSc1oc(-c2cccs2)nc1S(=O)(=O)c1ccccc1 -19.6%, CCCOc1ccc(NC(=O)C2CCCNC2=O)cc1 (stereo not drawn) -30.8%, CCS(=O)(=O)NCCc1ccc(OC)c(OC)c1 -17.9%, CCCCNC(=O)c1ccccc1NC(=O)c1ccccc1N(C)S(C)(=O)=O -21%, CCOC(=O)c1cc(NC(=O)c2cccnc2)cc(C(=O)OCC)c1 -7.79%, Cc1nn(-c2ccccc2)c2[nH]c(C(F)(F)F)cc(=O)c12 -5.63%, CCC1=C(C(=O)OC)C(c2cc(OC)ccc2OC)C(C#N)=C(N)O1 (stereo not drawn) -1.96%, Cc1cc(C(=O)Nc2c(C)n(C)n(-c3ccccc3)c2=O)cs1 -12.7%, COc1ccc(S(=O)(=O)N2CCOCC2)cc1C(=O)Nc1nc2ccccc2s1 4.62%, CCOC(=O)Cc1csc(NC(=O)CN(C)S(=O)(=O)c2ccc3c(c2)CCC(=O)N3)n1 3.09%, CNC(=O)NCCN1CCCC1=O 7.98%, O=C(C1CCCO1)N(Cc1ccccc1)c1ccccc1 (stereo not drawn) -16.8%, COC(=O)Nc1ccc(S(=O)(=O)N(C)CC(F)(F)C(F)F)cc1 -3.1%, Cn1c(=O)c2c(ncn2CC(=O)N2CCN(c3ccccc3)CC2)n(C)c1=O 0.27%, COc1ccccc1C(=O)n1nc(-c2ccccc2)nc1N -5.43%, CCCOc1ccccc1-c1nc(SCCC(=O)O)n[nH]1 -18.4%, CC12CCC(C(=O)N3CCN(c4ncccn4)CC3)(c3nc4ccccc4nc31)C2(C)C (stereo not drawn) -25.6%, COCCCn1c(CCC(=O)O)ccc1-c1ccc(F)cc1 -9.43%, Cn1c(=O)n(C)c2cc(C(=O)Nc3ccc4c(c3)OCO4)ccc21 -11.7%, O=C(Cn1nnc(-c2ccc(CN3CCOCC3)cc2)n1)NC1CCCCC1 -1.75%, O=C1CSC(c2cccc(F)c2)N1c1ccccc1F (stereo not drawn) 6.64%, CC1(C)C(=O)Nc2ccccc2N1C(=O)COC(=O)Cn1cnc2ccccc2c1=O -1.7%, CCc1nnc(NC(=O)C2CCCN2S(=O)(=O)c2ccccc2)s1 (stereo not drawn) -21%, COc1ccccc1N1CCN(C(=O)c2cc(-c3ccc(Cl)c(Cl)c3)on2)CC1 -2.37%, O=C(c1cccnc1NCc1ccccc1)N1CCOCC1 4.48%, COc1ccc(CC(=O)Nc2c3c(nn2-c2cccc(Cl)c2)CS(=O)C3)cc1 (stereo not drawn) 13.4%, Cn1c(=O)[nH]c(=O)c2c1nc(N(CCO)Cc1ccccc1)n2Cc1ccccc1Cl -2.48%, CC1Cn2c(nnc2-c2cccs2)S1 (stereo not drawn) -19.2%, CC(=O)NC1CC2CCCC(C1)N2CC(=O)Nc1ccccc1 (stereo not drawn) 6.86%, COc1ccc(CCNS(=O)(=O)c2ccc(C(=O)NCc3ccco3)cc2)cc1OC 8.04%, Cc1cc(C)nc(N2C(=O)CC(Cc3ccccc3)C2=O)n1 (stereo not drawn) -9.77%, COC(=O)COc1ccc2oc(=O)cc(C)c2c1 -18.5%, COc1ccc(-c2cc3ccc(OCc4nn[nH]n4)cc3oc2=O)cc1 -2.44%, O=C(O)[C@@H]1CCCN1c1ncnc2sc3c(c12)CCC3 5%, CC1CCCC(N2CCN(C(=O)c3ccc(F)cc3)CC2)C1 (stereo not drawn) 8.12%, Cc1ccc(C(=O)N2CCCCCC2)cc1Br -8.59%, CCN(CC)S(=O)(=O)c1ccc(NC(=O)CN(c2cccc(F)c2)S(C)(=O)=O)cc1 -6.94%, O=C(OCC(O)C(O)COC(=O)c1ccccc1)c1ccccc1 (stereo not drawn) -18.9%, Cc1ccc(-c2noc(CSc3nnc(-c4ccccc4)n3C)n2)cc1 13.8%, Cc1ccc(NC2=NC(c3ccccc3)n3c(nc(C)cc3=O)N2)cc1 (stereo not drawn) -1.73%, CCOc1ccc(-c2nnn(CC(=O)N3CCN(c4ccc(F)cc4)CC3)n2)cc1OCC -5.75%, Cc1cc(C)cc(N(C(C)C(=O)Nc2c(C)n(C)n(-c3ccccc3)c2=O)S(C)(=O)=O)c1 (stereo not drawn) -10.4%, CCOC(=O)c1ccc(NC(=O)CSc2nnc(COc3ccccc3OC)n2C)cc1 -14.8%, CC(C)c1ccc(N2CC(C(=O)Nc3nccs3)CC2=O)cc1 (stereo not drawn) 2.9%, O=C(Nc1cccnc1)c1ccc2c(c1)OCO2 6.74%, Cc1cc(C)nc(SCc2nnc(SCC(=O)Nc3ncc(C)s3)n2Cc2ccco2)n1 -3.82%, O=C(CS(=O)(=O)c1cn(Cc2ccc(Cl)cc2)c2ccccc12)N1CCOCC1 -0.05%, O=c1ccc2cc(S(=O)(=O)N3CCN(c4ccccc4)CC3)ccc2o1 -12.1%, COCCn1c(-c2ccc(OC)c(OC)c2)nc2ccccc21 -1.61%, CC(C)Cc1ccc(S(=O)(=O)N2CCN(C(=O)c3ccco3)CC2)cc1 -19.7%, Cc1nn(CC(=O)Nc2ccc3c(c2)nc(CN2CCCCC2)n3C)c(=O)c2ccccc12 2.04%, COc1ccc2c(CC(=O)Nc3nnc(C4CC4)s3)coc2c1 -3.61%, Cc1cc(Cl)c(S(=O)(=O)NCCC(=O)O)cc1OCC(N)=O -0.81%, CCc1nnc(NC(=O)c2ccc(S(=O)(=O)NC3CCCCC3)cc2)s1 -3.77%, COc1ccc(-c2noc(COc3ccc(Cl)c(C)c3)n2)cc1 15.8%
